Converted amounts (≈) assume the structure as drawn. The source made the active and inactive calls. The rule behind the calls is not given here.
Legend:
[1] = Cytotoxicity against human CAKI cells after 72 hrs by SRB assay; type: functional; settings: read-out: ED50 (the source's name)
Method in brief: (§1)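 Stock cultures kept in RPMI-1640 with 25 mM HEPES, 0.2% (w/v) NaHCO3, 10% (v/v) FBS and 100 µg/mL kanamycin at 37 °C, 5% CO2. Trypsinized cells seeded at 2500-10 000 per well and exposed 72 h at 37 °C to graded concentrations from DMSO stocks (final DMSO ≤2% v/v). Cells fixed with cold 50% TCA, stained with 0.4% SRB, A562 read. ED50 interpolated from dose-response, triplicate.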

SK-MEL = assay: Cytotoxicity against human SK-MEL cells after 72 hrs by SRB assay; type: functional; settings: read-out: ED50 (the source's name); method in brief: as §1
HTC [2] = assay: Cytostatic activity against rat HTC cells at 33 ug/ml; type: functional, cell-based
HTC [3] = assay: Cytostatic activity against rat HTC cells at 66 ug/ml under direct photoirradiation; type: functional, cell-based
HTC [4] = assay: Cytostatic activity against rat HTC cells at 66 ug/ml; type: functional, cell-based
KB [5] = assay: Cytotoxicity against human KB cells after 72 hrs by SRB assay; type: functional; settings: read-out: ED50 (the source's name); method in brief: as §1
MCF7 = assay: Cytotoxicity against human MCF7 cells after 72 hrs by SRB assay; type: functional; settings: MCF7, 72 h, read-out: ED50 (the source's name); method in brief: as §1
HTC [6] = assay: Cytostatic activity against rat HTC cells at 33 ug/ml under direct photoirradiation; type: functional, cell-based
HCT-8 = assay: Cytotoxicity against human HCT8 cells after 72 hrs by SRB assay; type: functional; settings: HCT-8, 72 h, read-out: ED50 (the source's name); method in brief: as §1
A549 = assay: Cytotoxicity against human A549 cells after 72 hrs by SRB assay; type: functional; settings: A549, 72 h, read-out: ED50 (the source's name); method in brief: as §1
1A9 = assay: Cytotoxicity against human 1A9 cells after 72 hrs by SRB assay; type: functional; settings: 1A9, 72 h, read-out: ED50 (the source's name); method in brief: as §1
KB [7] = assay: Selectivity for human KB-7d cells to human KB cells; type: functional
KB [8] = assay: Selectivity for human KB-CPT cells to human KB cells; type: functional
KB [9] = assay: Selectivity for human KB-VCR cells to human KB cells; type: functional

| Compound | EC50 [1] [µg/mL] | EC50 (SK-MEL) [µg/mL] | Activity (HTC [2]) | Activity (HTC [3]) | Activity (HTC [4]) | EC50 (KB [5]) [µg/mL] | EC50 (MCF7) [µg/mL] | Activity (HTC [6]) | EC50 (HCT-8) [µg/mL] | EC50 (A549) [µg/mL] | EC50 (1A9) [µg/mL] | fold change (FC) (KB [7]) | fold change (FC) (KB [8]) | fold change (FC) (KB [9]) |
| --- | --- | --- | --- | --- | --- | --- | --- | --- | --- | --- | --- | --- | --- | --- |
| C=Cc1c(C)c2cc3nc(c(C(=O)C(=O)OC)c4[nH]c(cc5nc(cc1[nH]2)C(C)=C5CC)c(C)c4C(=O)OC)[C@@H](CCC(=O)OC)[C@@H]3C | 0.55 (≈ 0.843 µM) | 1.1 (≈ 1.69 µM) | inactive | Active | inactive | 0.2 (≈ 0.306 µM) | 0.73 (≈ 1.12 µM) | Active | 0.79 (≈ 1.21 µM) | 0.49 (≈ 0.751 µM) | 0.2 (≈ 0.306 µM) |  |  |  |
| COc1cc([C@@H]2c3cc4c(cc3[C@@H](O[C@@H]3O[C@@H]5CO[C@@H](C)O[C@H]5[C@H](O)[C@H]3O)[C@H]3COC(=O)[C@H]23)OCO4)cc(OC)c1O [ETOPOSIDE] |  |  |  |  |  |  |  |  |  |  |  | 119 | 1 | 153 |
| C=Cc1c(C)c2cc3nc(c4c5[nH]c(cc6nc(cc1[nH]2)C(C)=C6CC)c(C)c5C(=O)[C@]4(O)C(=O)OC)[C@@H](CCC(=O)OC/C=C(\C)CCCC(C)CCCC(C)CC(O)CC(C)C)[C@@H]3C (mixture of isomers) |  |  |  |  |  |  |  | Active |  |  |  |  |  |  |
| C=Cc1c(C)c2cc3nc(c(C(=O)C(=O)OC)c4[nH]c(cc5nc(cc1[nH]2)C(C)=C5CC)c(C)c4C(=O)OC)[C@@H](CCC(=O)O)[C@@H]3C [PURPURIN 7 DIMETHYL ESTER] | 1.3 (≈ 2.04 µM) | 1.1 (≈ 1.72 µM) | inactive | Active | inactive | 0.7 (≈ 1.1 µM) | 1.6 (≈ 2.51 µM) | Active | 1.6 (≈ 2.51 µM) | 1.8 (≈ 2.82 µM) | 0.64 (≈ 1 µM) | 0.7 | 1 | 0.5 |
| C=Cc1c(C)c2cc3nc(c4c5[nH]c(cc6nc(cc1[nH]2)C(C)=C6CC)c(C)c5C(=O)[C@]4(O)C(=O)OC)[C@@H](CCC(=O)O)[C@@H]3C | 3 (≈ 4.93 µM) | 4 (≈ 6.57 µM) | inactive | Active | inactive | 1.3 (≈ 2.14 µM) | > 4 | Active | > 4 | > 4 | 1.2 (≈ 1.97 µM) |  |  |  |
| C=Cc1c(C)c2cc3nc(c4c5[nH]c(cc6nc(cc1[nH]2)C(C)=C6CC)c(C)c5C(=O)[C@]4(O)C(=O)OC)[C@@H](CCC(=O)OC/C=C(\C)CCCC(C)CCCC(C)CCCC(C)C)[C@@H]3C (stereo not given in full) | 19 (≈ 21.4 µM) | 14 (≈ 15.8 µM) |  |  |  | 12 (≈ 13.5 µM) | 8.8 (≈ 9.92 µM) |  | 14 (≈ 15.8 µM) | 15 (≈ 16.9 µM) | 22 (≈ 24.8 µM) |  |  |  |
| C=Cc1c(C)c2cc3nc(c4c5[nH]c(cc6nc(cc1[nH]2)C(C)=C6CC)c(C)c5C(=O)[C@@H]4C(=O)OC)[C@@H](CCC(=O)O)[C@@H]3C [PHEOPHORBIDE A] | 0.88 (≈ 1.48 µM) | 0.91 (≈ 1.54 µM) | inactive | Active | inactive | 0.46 (≈ 0.776 µM) | 1.6 (≈ 2.7 µM) | Active | 1.5 (≈ 2.53 µM) | 1.5 (≈ 2.53 µM) | 0.48 (≈ 0.81 µM) | 1 | 1.1 | 0.6 |
| C=Cc1c(C)c2cc3nc(c4c5[nH]c(cc6nc(cc1[nH]2)C(C)=C6CC)c(C)c5C(=O)[C@@H]4C(=O)OC)[C@@H](CCC(=O)OC)[C@@H]3C [METHYL PHEOPHORBIDE A] | 0.62 (≈ 1.02 µM) | 1.2 (≈ 1.98 µM) | inactive | Active | inactive | 0.23 (≈ 0.379 µM) | 0.95 (≈ 1.57 µM) | Active | 1 (≈ 1.65 µM) | 0.83 (≈ 1.37 µM) | 0.26 (≈ 0.429 µM) |  |  |  |
| C=Cc1c(C)c2cc3nc(c4c5[nH]c(cc6nc(cc1[nH]2)C(C)=C6CC)c(C)c5C(=O)[C@]4(O)C(=O)OC)[C@@H](CCC(=O)OC)[C@@H]3C | 1.9 (≈ 3.05 µM) | 0.84 (≈ 1.35 µM) | inactive | Active | inactive | 0.3 (≈ 0.482 µM) | 0.45 (≈ 0.723 µM) | Active | 0.4 (≈ 0.642 µM) | 0.47 (≈ 0.755 µM) | 0.27 (≈ 0.434 µM) | 0.8 | 1.1 | >57 |
| CC(=O)O[C@H]1C(=O)[C@@]2(C)[C@H]([C@H](OC(=O)c3ccccc3)[C@]3(O)C[C@H](OC(=O)[C@H](O)[C@@H](NC(=O)c4ccccc4)c4ccccc4)C(C)=C1C3(C)C)[C@]1(OC(C)=O)CO[C@@H]1C[C@@H]2O [PACLITAXEL] |  |  |  |  |  |  |  |  |  |  |  | 1 | 1 | 15 |
| C=Cc1c(C)c2cc3nc(c4c5[nH]c(cc6nc(cc1[nH]2)C(C=O)=C6CC)c(C)c5C(=O)[C@@H]4C(=O)OC)[C@@H](CCC(=O)OC/C=C(\C)CCCC(C)CCCC(C)CCCC(C)C)[C@@H]3C (stereo not given in full) |  |  |  |  |  |  |  | Active |  |  |  |  |  |  |

— ChEMBL document CHEMBL1155723, “Cytotoxic pheophorbide-related compounds from Clerodendrum calamitosum and C. cyrtophyllum” (2001)
